Shown are actives, neighbours in structure and some others; about 2.7% of the full set was active somewhere.
CaV13 FRET inh = Disruptors of the CACNA1D IQ motif to Ca2+-dependent inactivation inhibitor domain association, primary screening, Förster resonance energy transfer in intact living … | HEK cells, CFP/YFP FRET ICDI-IQ, plate reader, 10 min; percent FRET-ratio fall versus neutral wells | inhibition, % at 12.3 µM | AID 743397 | 340,000 compounds, 0.098% hits;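 active = mean replicate inhibition of at least 30% and at least 1% of replicates passing that level; inconclusive = only one of the two criteria is met; inactive = neither criterion is met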;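 note: 0% = median of the neutral control wells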
S100A4 MyoIIA = inhibitors of S100A4-myosin IIA peptide binding, primary screen, biochemical, fluorescence polarization, TAMRA-MyoIIA peptide | inhibition, % at 10.7 µM | Protein S100-A4 (Homo sapiens), P26447 | 360,000 compounds, 0.14% hits | AID 652163, 2013;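 active = mean inhibition of at least 70% across replicates, with every replicate also reaching that level; inconclusive = mean inhibition reaches 70% but some replicates fall short; inactive = mean inhibition below 70%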
Target sequence (P26447 whole entry, looked up): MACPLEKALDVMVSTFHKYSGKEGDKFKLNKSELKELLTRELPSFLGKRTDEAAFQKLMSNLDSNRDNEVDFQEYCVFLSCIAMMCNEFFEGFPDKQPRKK
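Material: S100A4 monomer protein / Buffer or medium: 50 mM HEPES pH 7.2, 10 mM CaCl2, 100 mM KCl / Times: 5 min incubation before reading / Benchmarks: neutral control DMSO, positive control TFP / Reagent: labelled myosin peptide probe, 5 nM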
DENV2 CPE = inhibitors of DENV2 cytopathic effect, primary screen, cell-based, plate reader, single concentration; DENV2-infected cells, cytopathic effect rescue; 350,000 compounds, 1.7% hits; CPE inhibition, % at 9.99 µM; in the data active = CPE inhibition above about 20%, passing the limit was not always enough; inconclusive = no clear call, values can overlap the other calls; tested in BHK-21 cells;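 note: 0% = median of neutral control wells and 100% = median of positive control wells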
AF4-AF9 inh = inhibitors of AF4 peptide binding to AF9, primary screen, biochemical, AlphaScreen, biotin-AF4 peptide, FLAG-AF9, single point | inhibition, % at 10 µM | 350,000 compounds, 0.47% hits | Protein AF-9 (Homo sapiens), P42568;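 active = every replicate reaching a set inhibition limit, whatever the replicate mean, cut at about 25% in these data; inconclusive = mean inhibition reaches that limit but some replicates miss it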;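 note: 0% = plate neutral control median and 100% = total signal loss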
SIRT5 inh = SIRT5 desuccinylase inhibitors, primary screen, biochemical, fluorescence imaging, single point, set 5. NAD-dependent protein deacylase sirtuin-5, mitochondrial (Homo sapiens), Q9NXA8. Purified SirT5, succinyl-peptide AMC, trypsin-coupled fluorescence. inhibition, % at 15 µM. 330,000 compounds, 1.1% hits; in the data active = inhibition above about 15%; inconclusive = no clear call, values can overlap the other calls
Target sequence (Q9NXA8 whole entry, looked up): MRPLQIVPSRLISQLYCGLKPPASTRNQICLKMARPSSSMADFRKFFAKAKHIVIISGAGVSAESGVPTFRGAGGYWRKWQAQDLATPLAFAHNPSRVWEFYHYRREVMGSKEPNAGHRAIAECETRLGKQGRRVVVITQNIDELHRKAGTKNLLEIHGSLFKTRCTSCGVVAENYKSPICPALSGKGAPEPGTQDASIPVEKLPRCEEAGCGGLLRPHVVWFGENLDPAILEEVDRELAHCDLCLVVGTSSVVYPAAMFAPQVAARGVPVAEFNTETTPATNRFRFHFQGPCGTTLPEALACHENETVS
An asterisk follows results filed as active; ? = inconclusive; · = no result given.

SMILES	CaV13 FRET inh	S100A4 MyoIIA	DENV2 CPE	AF4-AF9 inh	SIRT5 inh
Cc1ccc(C)c(N2CCN(C(=O)CCc3nc(-c4ccccc4)no3)CC2)c1	-5	-13	20*	-1	0
COc1ccc(OC)c(-c2nnc3n2N=C(c2ccc(OC(F)F)c(OCC4CC4)c2)CS3)c1	-18	-4	-9	6	·
CCOC(=O)c1cnc2ccc(OC)cc2c1Nc1ccc(N2CCN(C)CC2)cc1	-3	4	-2	41*	2
Cc1ccc(C(=O)COC(=O)c2ccc3c(c2)C(=O)N(c2cccc4ncccc24)C3=O)cc1	-4	7	-2	1	18*
C[C@H](CO)N1C[C@H](C)[C@H](CN(C)Cc2ccncc2)Oc2ccc(NC(=O)CCN3CCOCC3)cc2CC1=O	·	-1	-1	0	-5
COc1ccccc1S(=O)(=O)Nc1ccc2c(c1)OC[C@@H](C)NC[C@H](C)[C@H](OC)CN(C)C2=O	·	1	3	-2	-3
C[C@@H]1CN([C@@H](C)CO)C(=O)Cc2cc(NC(=O)C3CCCCC3)ccc2O[C@H]1CN(C)C(=O)Nc1cccc2ccccc12	·	-4	-6	1	-2
COc1ccc(N(CC(=O)NCCSc2ccccc2)S(=O)(=O)c2ccccc2)c(OC)c1	-6	-1	88*	1	1
Cc1ccc2nc(SCC(=O)N(CC(C)C)c3c(N)n(Cc4ccccc4)c(=O)[nH]c3=O)[nH]c2c1	-17	-1	6	27*	-1
C[C@@H]1CN([C@@H](C)CO)C(=O)c2ccccc2-c2ccccc2CO[C@H]1CN(C)Cc1ccccc1C(F)(F)F	·	?	-9	9	28*
CC(C)NC(=O)N(C)C[C@@H]1Oc2ccc(NS(=O)(=O)c3ccccc3)cc2C(=O)N([C@H](C)CO)C[C@@H]1C	·	112*	-6	-1	1
C[C@@H]1CN([C@H](C)CO)C(=O)c2cc(NC(=O)CCCN(C)C)ccc2O[C@H]1CN(C)C(=O)NC1CCCCC1	·	21	2	-3	-3
N#Cc1ccc(-c2ccc3c(c2)[C@@H]2[C@@H](CCN2S(=O)(=O)c2ccccc2F)[C@H](CO)N3)cc1	·	·	6	·	·
CN(C)S(=O)(=O)n1cc(/C=C(\NC(=O)c2ccccc2)C(=O)NCCCn2ccnc2)c2ccccc21	-7	-10	10	9	-3
CCOC(=O)c1ccc(S(=O)(=O)N2CCC(N3CCCCC3)CC2)cc1	-2	-4	32*	-5	·
COc1ccc(S(=O)(=O)N(C)C[C@H]2Oc3ccc(N(C)C)cc3CC(=O)N([C@@H](C)CO)C[C@H]2C)cc1	·	0	-8	1	0
Oc1ccccc1C=NCC(O)c1ccccc1 (configuration not stated)	-4	-4	76*	5	-4
C[C@H](CO)N1C[C@H](C)[C@H](CN(C)C(=O)C2CC2)Oc2cc(C#Cc3ccccc3)ccc2S1(=O)=O	·	13	-3	-1	12
COc1ccc2nc3cccc(OC)c3nc2c1	-10	1	-1	2	-4
CNC[C@@H]1OCCCC[C@H](C)Oc2ccc(NS(=O)(=O)c3ccc(C)cc3)cc2C(=O)N([C@@H](C)CO)C[C@H]1C	·	11	-3	1	10
COc1ccc([N+](=O)[O-])cc1NC(=O)/C=C/C(=O)O	-5	0	66*	-3	0
Cc1ccc(NC(=S)NCC23C=CC(O2)C2C(=O)N(c4ccc(C)cc4)C(=O)C23)cc1 (configuration not stated)	-2	1	49*	3	-8

Source: PubChem
